# Most compounds without a hit are left out; they make up all but 3% or so of the library.
# 5-HT1A blocker = antagonists of human 5-HT1a serotonin receptor. P08908. CHO 5-HT1a Ga15 NFAT-bla reporter, antagonist mode. inhibition, % at 10 µM. 62,000 tested, 0.68% active. AID 612;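 active = inhibition above the mean of all tested compounds plus 3 SD, cut at about 43% in these data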;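 note: receptor stimulated by 5-CT agonist at 100 nM near EC80; beta-lactamase reporter measured by ratiometric fluorescence of a cleavable substrate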
# S1P3 agonist = activates the human S1P3 receptor. Q99500. S1P3 NFAT-BLA reporter cells, agonism, FRET ratio; relative to 1 µM S1P, basal subtracted. activation, % at 4.5 µM. 60,000 tested, 0.1% active. AID 373;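 active = activation above the screen-wide mean plus 3 SD, cut at about 4.5% in these data, passing the limit was not always enough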
# Target sequence (Q99500 whole entry, looked up): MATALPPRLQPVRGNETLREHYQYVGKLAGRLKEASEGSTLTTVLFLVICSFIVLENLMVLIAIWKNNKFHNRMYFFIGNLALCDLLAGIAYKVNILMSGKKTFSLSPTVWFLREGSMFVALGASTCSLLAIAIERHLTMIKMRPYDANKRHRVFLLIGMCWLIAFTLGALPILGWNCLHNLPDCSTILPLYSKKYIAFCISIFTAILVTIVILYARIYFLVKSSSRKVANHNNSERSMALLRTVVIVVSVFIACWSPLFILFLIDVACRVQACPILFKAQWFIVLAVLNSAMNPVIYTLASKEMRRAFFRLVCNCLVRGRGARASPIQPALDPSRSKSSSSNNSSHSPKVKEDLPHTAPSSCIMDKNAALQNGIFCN
#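 Material: Human S1P3 NFAT-BLA reporter CHO cells | Incubation: Overnight plating, 4 h compound 37 °C, 2 h substrate RT | Signal: FRET β-lactamase substrate fluorescence, excitation 405 nm, 460/535 nm emission ratio, background-subtracted | Compound: 4.5 µM final, single dose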
# S1P1 ag pot = agonists and agonism potentiators of human S1P1 receptor. P21453. S1P1 CRE-bla cells, forskolin, beta-lactamase FRET, potentiator mode; S1P1 agonist co-added at EC20, 2 nM; 100% = saturating reference agonist, 0% = basal. activation, % at 9.5 µM. 56,000 tested, 0.57% active. AID 449;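 active = activation above a cutoff set at the mean activation of all tested compounds plus 3 SD, cut at about 54% in these data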;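 note: forskolin at 4 µM as EC80 and the EC20 agonist is SEW2871; 100% = SEW2871 at its EC100 plus forskolin at EC80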
# 5HT1E ag = agonists of human 5-HT1E serotonin receptor. 65,000 tested, 0.69% active. CHO 5-HT1E Ga15 NFAT-bla reporter, FRET; 0% DMSO wells, 100% control agonist wells. AID 574. P28566. activation, % at 6 µM;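 active = activation above a set limit, the screen-wide mean activation plus 3 SD, cut at about 8.5% in these data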;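 note: 100% = positive control agonist at 1 µM giving full maximal response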
# 5HT1a ag = agonists of human 5-HT1a serotonin receptor; P08908; activation, % at 10 µM; 65,000 tested, 0.56% active; AID 567; CHO 5-HT1a Ga15 NFAT-bla reporter, FRET ratio; 0% basal, 100% maximal reference agonist;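 active = activation above the screen-wide mean activation plus 3 SD, cut at about 19% in these data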;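 note: 0% = DMSO wells and 100% = 5-CT at EC100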
# HTR1E antagonist = blocks the human 5-HT1E serotonin receptor. CHO 5-HT1E Ga15 NFAT-bla reporter, FRET, antagonist. AID 571. inhibition, % at 6 µM. P28566. 65,000 tested, 0.99% active;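 active = inhibition above a set limit, the mean inhibition across every tested compound plus 3 SD, cut at about 29% in these data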;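 note: signal is the 460 over 535 nm emission ratio of beta-lactamase substrate; 0% = agonist plus DMSO wells and 100% = wells without agonist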
# Active calls of the source: *; . = no result shown.
SMILES,5-HT1A blocker,S1P3 agonist,S1P1 ag pot,5HT1E ag,5HT1a ag,HTR1E antagonist
CCn1c(=O)cc(SCC(=O)Nc2ccccc2N2CCN(C)CC2)c2ccccc21,9.2,0.9,4.5,-0.1,0.5,-2.3
COc1cccc(-c2nc(-c3ccc(NC(=O)c4cccnc4)cc3)no2)c1,-1.8,-0.9,59.6*,0.0,-3.9,6.3
Cc1ccc2nc(C(F)(F)F)c(C#N)c(N)c2c1,.,-3.7,64.0*,-1.3,-0.8,34.7*
CC1CCCCN1CC(=O)Nc1sc2c(c1C#N)CCC2 (configuration not stated),-12.6,0.8,-1.7,0.6,2.9,9.2
Nc1nonc1-c1nc2ccccc2n1Cc1ccccc1,56.1*,-1.3,.,-0.2,-1.5,14.4
CCOC(=O)C1=C(Cn2cnc3ccccc32)NC(=O)NC1c1cc(C)ccc1C (configuration not stated),-5.7,-0.3,-102.3,2.0,8.0,0.9
CCn1c(SCC(=O)O)nc2sc3c(c2c1=O)CCC3,.,-2.4,-4.0,0.4,-0.1,-7.4
Brc1ccc2ncnc(Nc3ccc(N4CCOCC4)cc3)c2c1,6.6,-0.8,60.9*,1.5,-0.1,15.0
CCn1c(SCc2ccc(C#N)cc2)nnc1-c1ccc(S(=O)(=O)N2CCCCC2)cc1,-3.6,-1.1,27.3,1.4,1.2,1.9
N=C1C(c2ccccc2)=C(O)CN1c1ccc2c(c1)OCO2,12.9,-0.7,20.1,1.0,-1.9,0.7
CCOC(=O)N1CCC(NC(=O)C2CCCN(Cc3nc(-c4cccc(Cl)c4)oc3C)C2)CC1 (configuration not stated),24.8,-1.9,102.8*,0.8,2.0,11.8
Cc1cc2nc(-c3ccc(NC(=O)C(C)C)cc3)oc2cc1C,7.1,-2.2,108.3*,0.3,-0.7,-11.8
COc1cccc(-c2cc(C(=O)N3CCN(C(c4ccccc4)c4ccccc4)CC3)no2)c1,51.8*,-2.4,7.7,3.0,-1.0,-13.6
CC1CCc2cccc3c2N1c1cc(C#N)c(C#N)cc1O3 (configuration not stated),10.5,-1.6,21.0,-0.2,-3.2,27.7
CCOC(=O)C(C)n1ncn2cccc2c1=O (configuration not stated),-10.9,-0.2,-0.6,-0.3,-4.1,-2.1
CCc1nc(NCCc2ccccn2)c2nnn(Cc3ccccc3F)c2n1,-12.1,-0.6,3.5,0.2,4.9,19.3
C=CCSc1nc(N)c2c(C)c(C)sc2n1,-4.7,-0.6,-31.1,0.3,48.9*,4.3
CCc1ccc(-c2nc(CN3CCCC(C(=O)NCCc4ccc(OC)c(OC)c4)C3)c(C)o2)cc1 (configuration not stated),-1.2,-0.5,-14.4,1.6,37.5*,-16.9
c1ccc(-c2csc3ncn4cnnc4c23)cc1,9.1,-1.1,1.1,-0.5,-1.6,31.7*
CCOc1ccccc1NC(=O)c1c(NC(=O)CNCc2ccco2)sc2c1CCC2,3.9,-0.4,-12.5,-1.2,-1.3,4.7
CCOc1ccccc1N1CCN(S(=O)(=O)c2cccc3nsnc23)CC1,19.3,-1.5,3.8,-0.8,-4.0,16.2
Cc1cc(C)n(Cc2ccc(C(=O)NCc3ccco3)o2)n1,7.5,.,.,0.7,-1.7,-6.7
Cc1ccnc(NC(=O)CCC(=O)N(CC(=O)NCC2CCCO2)Cc2ccc(F)cc2)c1 (configuration not stated),-6.9,-0.2,0.8,-0.3,-1.3,-8.1
Cc1cccc(-c2cc3nc4c(c(N5CCCC(O)C5)n3n2)CCC4)c1 (configuration not stated),20.4,-0.7,-8.2,0.2,-1.7,49.8*
CCOc1ccc(-c2nnc(-c3cccnc3)o2)cc1OCC,5.9,-1.0,89.1*,0.2,-2.8,17.8
SMILES,5-HT1A blocker,S1P3 agonist,S1P1 ag pot,5HT1E ag,5HT1a ag,HTR1E antagonist
CCCOc1ccc(-c2nc(C#N)c(N3CCN(CC)CC3)o2)cc1,16.7,-0.8,9.4,-1.9,0.6,15.4
Oc1c(CN2CCN(c3ccccn3)CC2)cc(Cl)c2cccnc12,54.0*,-1.0,0.5,1.6,-3.3,54.5*
Oc1ccc(COCc2ccccc2)c2cccnc12,12.0,-1.7,19.9,0.3,-2.3,47.3*
CCOC(=O)c1c(N)c(C#N)cn1-c1ccccc1,-4.6,0.5,-13.7,0.1,-1.6,6.2
CCC(=O)N1CCc2cc(S(=O)(=O)Nc3ccc4c(c3)OCCO4)ccc21,6.9,.,.,-1.1,-1.4,8.2
OCc1nc2ccccc2n1CCCOc1ccc(Br)cc1,15.1,-0.6,.,-0.8,-0.7,7.1
Cc1ccc2nc(SCCC#N)nc(C)c2c1,2.3,0.3,-17.5,0.1,1.2,-3.9
O=C(CSc1n[nH]c(-c2ccccc2)n1)c1ccccc1,0.6,-0.8,-30.6,0.5,-2.8,0.6
CCC(=O)NC1(C(F)(F)F)C(=O)Nc2c1c(=O)n(C)c(=O)n2C (configuration not stated),11.0,-0.9,-1.1,-1.1,-3.2,6.6
CCOc1ccc(C(C)=O)cc1N1C(=O)C2C3C=CC(O3)C2C1=O (configuration not stated),60.5*,1.2,76.3,0.4,-2.3,39.3*
CCCc1cc(C(=O)NC2CCCCC2)no1,11.2,-0.5,3.2,0.3,-1.1,11.0
COc1ccc(Cl)c(N2CCN(CCCNC(=O)Nc3ccc(C)cc3)CC2)c1,27.4,-1.6,29.7,0.8,3.7,6.7
Cc1ccc2[nH]c(=O)c(C(c3nnnn3C3CCCC3)N(Cc3cccnc3)Cc3ccco3)cc2c1 (configuration not stated),3.4,-0.3,-23.6,2.7,98.3*,-1.9
O=C(NCc1ccco1)C(c1cccs1)N(C(=O)Cc1cccs1)c1ccccc1 (configuration not stated),51.9*,-1.5,3.4,-1.7,-1.9,14.6
Cc1cc(-n2c(=O)c(C#N)cc3c(=O)n4cccc(C)c4nc32)no1,-20.6,7.9,-21.8,3.1,49.2*,-3.6
COc1cc(-c2nnc3sc(-c4cccs4)nn23)cc(OC)c1OC,-20.0,1.4,-3.2,-0.3,4.9,37.7*

# Bioassay records as filed in PubChem.
